Source: PubChem (Johns Hopkins Ion Channel Center)
Sampled rows, rich in hits. Any-hit rate of the full collection: about 3.8%.
KCNQ1 inh: human KCNQ1 channel inhibition; P51787; CHO-K1 KCNQ1, FluxOR thallium flux fluorescence; active compounds read high; B-score at 10 µM; hit rate 1.3% among 310,000; AID 2642;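 active = compounds whose thallium flux B-score, printed positive for inhibition, exceeds three library SD while starting fluorescence stays within three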;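 note: channel opened by potassium depolarization with thallium stimulus after 20 min compound exposure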
Kir21 inh: inhibitors of mouse Kir2.1 inward-rectifier potassium channel; B-score at 10 µM; P35561; HEK293-Kir2.1, FluxOR thallium flux fluorescence; active compounds read low; hit rate 0.85% among 310,000;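 active = fluorescence ratio B-score at or below minus 3 SD of library scores, with starting-brightness B-score within 2 SD, cut at about -4.2 in these data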;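 note: channel flux triggered by added potassium and thallium sulfate stimulus; B-score of peak minus minimum fluorescence over baseline after thallium stimulus; more negative B-score means stronger Kir2.1 block with less thallium influx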
hERG protect: shields human hERG channel from block by proarrhythmic agents. Q12809. AID 1511. hit rate 0.51% among 310,000. CHO-hERG, FluxOR thallium flux, dofetilide IC70 present. activation (rescue from dofetilide block), less the hit threshold, % at 10 µM;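 active = activation above the mean of controls blocked by dofetilide plus 5 SD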;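 note: thallium influx through hERG after potassium depolarization seen as dye fluorescence rise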
KCNK9 block: human KCNK9 channel inhibition; HEK293 KCNK9, FluxOR thallium flux fluorescence; active compounds read low; B-score at 10 µM; AID 488922; hit rate 1.2% among 310,000;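 active = ratio B-score over 3 SD below the library mean, with starting fluorescence within 5 SD of its mean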;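 note: negative B-score means less thallium flux so channel inhibition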
Target sequence (Q9NPC2 whole entry, looked up): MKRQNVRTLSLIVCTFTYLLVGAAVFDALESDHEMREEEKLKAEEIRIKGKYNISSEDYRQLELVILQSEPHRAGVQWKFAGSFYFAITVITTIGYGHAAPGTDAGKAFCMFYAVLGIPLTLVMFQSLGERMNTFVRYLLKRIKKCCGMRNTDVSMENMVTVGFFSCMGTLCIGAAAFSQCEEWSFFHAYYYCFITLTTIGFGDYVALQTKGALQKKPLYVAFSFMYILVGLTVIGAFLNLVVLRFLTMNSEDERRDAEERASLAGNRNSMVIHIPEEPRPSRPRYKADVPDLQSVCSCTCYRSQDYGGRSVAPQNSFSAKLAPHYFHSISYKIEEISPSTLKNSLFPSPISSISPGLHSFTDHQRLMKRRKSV
KCNQ1 act: potentiates or activates the human KCNQ1 potassium channel; P51787; CHO-K1 KCNQ1, thallium flux FluxOR fluorescence; active compounds read high; B-score at 10 µM; hit rate 0.35% among 310,000;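 active = fluorescence ratio B-score, a plate-corrected score, at least three library SD, with initial intensity B-score within 5 SD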
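Assay system: stable KCNQ1 CHO-K1 line; medium: assay buffer, equal DMSO in all wells; timing: 90 min dye loading and 20 min compound exposure, both at room temperature; technique: kinetic FluxOR thallium fluorescence, 10-s 1-Hz baseline, 110-s post-stimulus read; read-out basis: B score of baseline-normalized fluorescence ratio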
KCNK3 inh: human KCNK3 channel inhibition, primary screen; AID 602410; hit rate 0.84% among 340,000; CHO-KCNK3 thallium flux, FluxOR fluorescence; active compounds read low; B-score at 10 µM; O14649;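 active = B-score under library mean minus 4 SD, starting fluorescence ratio at most library mean plus 5 SD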;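 note: more negative B-score means stronger inhibition of thallium flux through KCNK3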
The depositor's hits bear a star; i = inactive; . = no result given.

SMILES | KCNQ1 inh | Kir21 inh | hERG protect | KCNK9 block | KCNQ1 act | KCNK3 inh
CC(C)C(=O)Nc1nnc(NC(=S)Nc2ccccc2)s1 | i | 0.18 | -9 | i | i | i
Cc1cccc(NC(=O)NNC(=O)CCc2ccccc2)c1 | i | 1.1 | -10 | i | i | i
Cc1ccc(/C([O-])=C(/C(=S)NCc2ccccc2)[n+]2cccc(CO)c2)cc1[N+](=O)[O-] | . | . | . | . | . | i
Cc1ccccc1NC1=C/C(=N\S(=O)(=O)c2ccc(C(=O)O)cc2)c2ccccc2C1=O | i | 2.1 | 6.1* | i | i | i
C#C[C@]1(O)CC[C@H]2[C@@H]3CCc4cc(O)ccc4[C@H]3CC[C@@]21C | i | 0.02 | -13 | i | 9* | i
ON/C=N/C(=S)Nc1ncc(C(F)(F)F)cc1Cl | i | -1.4 | 14* | i | 20* | i
COc1cc(SC)ccc1C(=O)NCCOc1ccc(Cl)cc1 | i | 0.07 | -7 | i | i | i
O=P(c1ccccc1)(c1ccccc1)N(c1ccccc1)c1ccccc1 | 7* | 0 | -4 | i | i | i
COc1ccc(C2CC(c3cccs3)=NN2C(=O)CSc2nc3c(cnn3-c3ccccc3)c(=O)[nH]2)cc1 (stereo not drawn) | 6* | 0.61 | -16 | i | i | i
CN1CCN(CC(=O)N2c3ccccc3C(C)(c3ccccc3)CC2(C)C)CC1 (stereo not drawn) | i | -6.2* | -7 | i | i | i
C#CCn1c(S(=O)(=O)Cc2ccccc2Cl)nc(-c2ccccc2)c1-c1ccccc1 | i | -0.14 | -9 | i | i | i
S=c1nc[nH]c2c1sc1nc(-c3ccccc3)c3c(c12)CCCC3 | i | -0.56 | 52* | i | 60* | i
CCCc1cc(-c2nc(-c3ccc(Cl)cc3)cs2)ccn1 | i | -3.3 | -11 | -6.6* | i | i
CCOc1ccc(-n2cnc3scc(-c4ccc(OC)c(OC)c4)c3c2=O)cc1 | i | 0.47 | -2 | i | i | i
Cc1nn(-c2ccccc2)c2nc(C(F)(F)F)[nH]c(=O)c12 | i | 1.3 | -1 | i | i | i
O=C1c2ccccc2C(=O)N1CCC(c1ccc(F)cc1)c1ccco1 (stereo not drawn) | i | -4.8* | -17 | i | i | i
Cc1c(NC2=NC3(CCCCC3)Cc3ccccc32)c(=O)n(C)n1-c1ccccc1 | i | -1.2 | -10 | i | i | i
O=c1cc(-c2ccc(Cl)cc2)nc(N2CCN(c3ccccc3)CC2)[nH]1 | i | -1 | -6 | -7.2* | i | i
CCOc1ccc(C(=O)CCC(=O)N2CCN(c3ccccc3O)CC2)cc1 | . | . | . | . | . | i
Oc1ccc(Oc2ccc(Oc3ccc(O)cc3)cc2)cc1 | 13* | 0.31 | -9 | -6.9* | i | i
O=C(NC(=S)Nc1ccc(Br)cn1)c1cccs1 | i | 0.18 | 4 | i | 13* | i
C=CCN1C(=O)C(CC(=O)Nc2ccccc2F)S/C1=N\c1nccs1 (stereo not drawn) | i | -0.14 | -12 | i | i | i
CCOc1ccc2nc3cc(N=Nc4ccc(N)nc4N)ccc3c(N)c2c1 | . | . | . | . | . | i
CC(C)(C)n1nc(Cc2cccc3ccccc23)c2c(N)ncnc21 | i | -0.36 | -22 | i | i | i
CCCCCCNC(=O)CNC(=S)N(Cc1cccs1)C1CCCCC1 | 7* | 1 | -3 | i | i | i
SMILES | KCNQ1 inh | Kir21 inh | hERG protect | KCNK9 block | KCNQ1 act | KCNK3 inh
COc1cccc(NC(=S)N(CCCN2CCCC2)Cc2cccn2Cc2ccc(Cl)cc2)c1 | i | -8.5* | -18 | i | i | i
CCCn1c(=N)n(CC(=O)C(C)(C)C)c2ccccc21 | 6* | 0.01 | -5 | i | i | i
CC/C(=C/c1sc2ccccc2[n+]1CC)SC | i | -0.16 | -2 | i | i | i
O=C(C[n+]1ccc(-c2cc(C(=O)Nc3cccc(C(F)(F)F)c3)c3ccccc3n2)cc1)c1cccc([N+](=O)[O-])c1 | 7* | -1.3 | -20 | i | i | i
Cc1oc2c(cc(NS(=O)(=O)c3ccc4c5c(cccc35)C(=O)N4)c3ccccc32)c1C(=O)OC(C)C | i | 0.4 | -11 | -7.6* | i | i
COc1ccc(Cl)cc1NC(=O)C(C)N(C)Cc1ccc(C(F)(F)F)cc1 (stereo not drawn) | i | 0.76 | -17 | -7.4* | i | i
CCC(C)c1ccc(NC(=O)NCc2cccnc2)cc1 (stereo not drawn) | i | 1.3 | -9 | i | i | i
COc1cccc(CN(C)C(=O)COc2cccc3c2OC(C)(C)C3)c1OC | . | . | . | . | . | i
CCC(=O)N(CC)C1=C(O)c2ccccc2C(=O)C1=O | i | -4.6* | -8 | i | i | i
NC1=NC2(CCC(c3ccccc3)CC2)n2c(nc3ccccc32)N1 (stereo not drawn) | i | 0.69 | -9 | -7.9* | i | i
CC(C)(C)OC(=O)NCCc1nnc(SCC(N)=O)o1 | i | 1.1 | -20 | i | i | i
CCn1cc(CCC(=O)NCc2cccc(OC)c2OC)c2ccccc21 | i | -6.6 | 6.4* | i | i | i
c1ccc(-c2ccccc2OCCCCN2CCCCCC2)cc1 | i | -6.6* | -12 | i | i | i
Cc1onc(-c2ccccc2)c1C(=O)c1c[nH]c(C(=O)NCc2ccncc2)c1 | i | 0.89 | -19 | i | i | i
OCCN1CCN(c2cc(C(F)(F)F)nc3c(F)cccc23)CC1 | i | 0.09 | -3 | i | i | i
O=C(CCN1Cc2ccccc2C1)c1ccc2c(c1)OCCO2 | i | -2.2 | -5 | i | 8* | i
COC(=O)c1[nH]c2ccc(F)cc2c1NS(=O)(=O)c1ccc(OC)cc1OC | i | 0.01 | -4 | -6.6* | i | i
COc1ccc(C(=O)Nc2ccc(CN3CCOCC3)cc2)cc1Br | i | -5.3* | -5 | i | i | i
CN1CCN(CC(=O)N2c3ccc(S(=O)(=O)NCCNC(=O)OC(C)(C)C)cc3C(=O)Nc3cccnc32)CC1 | i | 1.6 | -4 | i | i | i
C=CCn1c(=S)[nH]c2scc(-c3cccs3)c2c1=O | i | 0.74 | 41* | i | 53* | i
CCCC1CC(C)(c2csc(Nc3ccc(OCC)cc3)n2)OC1=O (stereo not drawn) | i | -2.3 | -2 | -7.7* | i | i
CCOc1ccccc1NC(=O)c1ccc(NC(=O)c2ccco2)cc1 | i | 0 | -8 | -6.6* | i | i
